Activity calls are given as the source filed them. The calls are words filed in the database; no cut-off is given here. Square brackets hold non-standard residues; d marks the D form. Peptide text beside a SMILES is read from it. Abu = CC[C@H](N)C(=O)O
How the values were obtained:
[1] = system: HUVEC; assay: Antiangiogenic activity in human HUVEC cells assessed as inhibition of cell proliferation at 100 uM after 72 hrs by WST-1-based colorimetric assay; assay type: functional
In short: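 HUVEC (passages 2–7) plated at 2000 cells/well, peptide 100 μM added in fully supplemented medium to adherent cells for 72 hours; WST-1 then applied in serum-free medium for four hours and absorbance read at 450 nm. Two biological replicates, each mean of three technical replicates; percent inhibition relative to vehicle control.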

[2] = system: HUVEC; assay: Antiangiogenic activity in human HUVEC cells assessed as inhibition of cell adhesion at 100 uM upto 3 hrs by migration assay; assay type: functional
In short: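 HUVEC (passages 2–7, EGM-2, 37°C, 5% CO2) seeded at 25,000 cells/well in single-compartment impedance E-plates with or without peptide at 100 μM; adhesion tracked as change in cell index amplitude over 3 hours. Two biological replicates, each the mean of three same-plate technical replicates; expressed as percent inhibition relative to vehicle control.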

[3] = system: HUVEC; assay: Antiangiogenic activity in human HUVEC cells assessed as inhibition of cell migration at 50 uM; assay type: functional
In short: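 Real-time impedance migration: upper chamber coated with fibronectin (20μg/ml), 45,000 HUVEC/well (passages 2–7) added with or without peptide at 50 μM; fully supplemented medium below as chemoattractant; migration read as cell index from sensors under porous membrane. Duplicate experiments, each averaging three same-plate replicates; percent inhibition versus vehicle control.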

[4] = system: HUVEC; assay: Antiangiogenic activity in human HUVEC cells assessed as inhibition of tube structure formation at 100 uM relative to control; assay type: functional, cell-based
In short: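 Wells coated with reduced growth factor basement membrane matrix, gelled 30 minutes at 37 °C; HUVEC seeded on gel at 15,000 cells/well with or without peptide (100 μM), control receiving equal DMSO vehicle. Incubated overnight at 37 °C, 5% CO2; tube structures imaged by camera on inverted microscope.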

Row | Compound | inhibition at 100 µM [1] | inhibition at 100 µM [2] | inhibition at 50 µM [3] | inhibition [4]
1 | CC[C@H](NC(=O)[C@@H](NC(=O)[C@H](CC(N)=O)NC(=O)[C@H](CC(N)=O)NC(=O)[C@@H](NC(=O)[C@@H](N)CC(N)=O)[C@@H](C)CC)C(C)C)C(=O)N[C@@H](CC(N)=O)C(=O)N[C@@H](Cc1ccccc1)C(=O)O (H-NINNV[Abu]NF-OH) | 24.2% | 70.8% | 31.6% | –
2 | H-LRRFSTMPFMFVNINNVVNF-OH | 62.2% | 95.1% | 98.8% | Active
3 | CC[C@H](NC(=O)[C@H](Cc1ccccc1)NC(=O)[C@H](CCSC)NC(=O)[C@H](C)NC(=O)[C@@H]1CCCN1C(=O)[C@H](CCSC)NC(=O)[C@@H](NC(=O)[C@H](CO)NC(=O)[C@H](Cc1ccccc1)NC(=O)[C@H](CCCNC(=N)N)NC(=O)[C@H](CCCNC(=N)N)NC(=O)[C@@H](N)CC(C)C)[C@@H](C)O)C(=O)N[C@@H](CC(N)=O)C(=O)N[C@H](C(=O)N[C@@H](CC(N)=O)C(=O)N[C@@H](CC(N)=O)C(=O)N[C@H](C(=O)N[C@@H](CC)C(=O)N[C@@H](CC(N)=O)C(=O)N[C@@H](Cc1ccccc1)C(=O)O)C(C)C)[C@@H](C)CC (H-LRRFSTMPAMF[Abu]NINNV[Abu]NF-OH) | 65.4% | 95.6% | 99.8% | –
4 | H-LRRFSTMPFMF-OH | 2.97% | -2.6% | -14.2% | –
5 | H-LRRFSTMPFMFANINNVANF-OH | 48.6% | 98.2% | 99.6% | –
6 | H-LRRFSTMPFMFGNINNVGNF-OH | 25.7% | 97.8% | 87.9% | –
7 | CC[C@H](NC(=O)[C@H](Cc1ccccc1)NC(=O)[C@H](C)NC(=O)[C@H](Cc1ccccc1)NC(=O)[C@@H]1CCCN1C(=O)[C@H](CCSC)NC(=O)[C@@H](NC(=O)[C@H](CO)NC(=O)[C@H](Cc1ccccc1)NC(=O)[C@H](CCCNC(=N)N)NC(=O)[C@H](CCCNC(=N)N)NC(=O)[C@@H](N)CC(C)C)[C@@H](C)O)C(=O)N[C@@H](CC(N)=O)C(=O)N[C@H](C(=O)N[C@@H](CC(N)=O)C(=O)N[C@@H](CC(N)=O)C(=O)N[C@H](C(=O)N[C@@H](CC)C(=O)N[C@@H](CC(N)=O)C(=O)N[C@@H](Cc1ccccc1)C(=O)O)C(C)C)[C@@H](C)CC (H-LRRFSTMPFAF[Abu]NINNV[Abu]NF-OH) | 63.6% | 98.3% | 99.6% | –
8 | H-LRRFSTMPFMFSNINNVSNF-OH | 50.5% | 98% | 92.6% | –
9 | CC[C@H](NC(=O)[C@H](Cc1ccccc1)NC(=O)[C@H](CCSC)NC(=O)[C@H](Cc1ccccc1)NC(=O)[C@@H]1CCCN1C(=O)[C@H](CCSC)NC(=O)[C@@H](NC(=O)[C@H](CO)NC(=O)[C@H](Cc1ccccc1)NC(=O)[C@H](CCCNC(=N)N)NC(=O)[C@H](CCCNC(=N)N)NC(=O)[C@@H](N)CC(C)C)[C@@H](C)O)C(=O)N[C@@H](CC(N)=O)C(=O)N[C@H](C(=O)N[C@@H](CC(N)=O)C(=O)N[C@@H](CC(N)=O)C(=O)N[C@H](C(=O)N[C@@H](CC)C(=O)N[C@@H](CC(N)=O)C(=O)N[C@@H](Cc1ccccc1)C(=O)O)C(C)C)[C@@H](C)CC (H-LRRFSTMPFMF[Abu]NINNV[Abu]NF-OH) | 69.7% | 98.5% | 97% | –
10 | CC[C@H](NC(=O)[C@H](Cc1ccccc1)NC(=O)[C@H](CCSC)NC(=O)[C@@H](N)Cc1ccccc1)C(=O)N[C@@H](CC(N)=O)C(=O)N[C@H](C(=O)N[C@@H](CC(N)=O)C(=O)N[C@@H](CC(N)=O)C(=O)N[C@H](C(=O)N[C@@H](CC)C(=O)N[C@@H](CC(N)=O)C(=O)N[C@@H](Cc1ccccc1)C(=O)O)C(C)C)[C@@H](C)CC (H-FMF[Abu]NINNV[Abu]NF-OH) | 28.3% | 66.2% | -16.6% | –
11 | CC[C@H](C)[C@H](NC(=O)[C@H](CC(N)=O)NC(=O)[C@H](CS)NC(=O)[C@H](Cc1ccccc1)NC(=O)[C@H](CCSC)NC(=O)[C@H](Cc1ccccc1)NC(=O)[C@@H]1CCCN1C(=O)[C@H](CCSC)NC(=O)[C@@H](NC(=O)[C@H](CO)NC(=O)[C@H](Cc1ccccc1)NC(=O)[C@H](CCCNC(=N)N)NC(=O)[C@H](CCCNC(=N)N)NC(=O)[C@@H](N)CC(C)C)[C@@H](C)O)C(=O)N[C@@H](CC(N)=O)C(=O)N[C@@H](CC(N)=O)C(=O)N[C@H](C(=O)N[C@@H](CS)C(=O)N[C@@H](CC(N)=O)C(=O)N[C@@H](Cc1ccccc1)C(=O)O)C(C)C (H-LRRFSTMPFMFCNINNVCNF-OH) | 67.5% | 96.2% | 91% | –
12 | CC[C@H](NC(=O)[C@@H](NC(=O)[C@H](CC(N)=O)NC(=O)[C@H](CC(N)=O)NC(=O)[C@@H](NC(=O)[C@H](CC(N)=O)NC(=O)[C@H](CC)NC(=O)[C@@H](N)Cc1ccccc1)[C@@H](C)CC)C(C)C)C(=O)N[C@@H](CC(N)=O)C(=O)O (H-F[Abu]NINNV[Abu]N-OH) | 20.6% | 77.5% | 40.4% | –
13 | CC[C@H](C)[C@H](NC(=O)[C@H](CC(N)=O)NC(=O)[C@@H](NC(=O)[C@H](Cc1ccccc1)NC(=O)[C@H](C)NC(=O)[C@H](Cc1ccccc1)NC(=O)[C@@H]1CCCN1C(=O)[C@H](CCSC)NC(=O)[C@@H](NC(=O)[C@H](CO)NC(=O)[C@H](Cc1ccccc1)NC(=O)[C@H](CCCNC(=N)N)NC(=O)[C@H](CCCNC(=N)N)NC(=O)[C@@H](N)CC(C)C)[C@@H](C)O)[C@@H](C)CC)C(=O)N[C@@H](CC(N)=O)C(=O)N[C@@H](CC(N)=O)C(=O)N[C@H](C(=O)N[C@H](C(=O)N[C@@H](CC(N)=O)C(=O)N[C@@H](Cc1ccccc1)C(=O)O)[C@@H](C)CC)C(C)C | 46.6% | 94.8% | 69.3% | Active
14 | H-LRRFSTMP-OH | 7.02% | -0.14% | -20.1% | Active
15 | CC[C@H](NC(=O)[C@H](Cc1ccccc1)NC(=O)[C@H](CCSC)NC(=O)[C@H](Cc1ccccc1)NC(=O)[C@@H]1CCCN1C(=O)[C@H](CCSC)NC(=O)[C@@H](NC(=O)[C@@H](N)CO)[C@@H](C)O)C(=O)N[C@@H](CC(N)=O)C(=O)N[C@H](C(=O)N[C@@H](CC(N)=O)C(=O)N[C@@H](CC(N)=O)C(=O)N[C@H](C(=O)N[C@@H](CC)C(=O)N[C@@H](CC(N)=O)C(=O)N[C@@H](Cc1ccccc1)C(=O)O)C(C)C)[C@@H](C)CC (H-STMPFMF[Abu]NINNV[Abu]NF-OH) | 13.8% | 6.82% | -24.5% | –
16 | H-LRRFSTMPFMFININNVINF-OH | 73.2% | 98.6% | 92.9% | –
17 | H-LRRFSTMPFMFTNINNVTNF-OH | 59.1% | 98.7% | 96.1% | –
18 | H-LNRFSTMPF-OH | 6.35% | 0.32% | -16.1% | –
19 | CC[C@H](NC(=O)[C@H](C)NC(=O)[C@H](CCSC)NC(=O)[C@H](Cc1ccccc1)NC(=O)[C@@H]1CCCN1C(=O)[C@H](CCSC)NC(=O)[C@@H](NC(=O)[C@H](CO)NC(=O)[C@H](Cc1ccccc1)NC(=O)[C@H](CCCNC(=N)N)NC(=O)[C@H](CCCNC(=N)N)NC(=O)[C@@H](N)CC(C)C)[C@@H](C)O)C(=O)N[C@@H](CC(N)=O)C(=O)N[C@H](C(=O)N[C@@H](CC(N)=O)C(=O)N[C@@H](CC(N)=O)C(=O)N[C@H](C(=O)N[C@@H](CC)C(=O)N[C@@H](CC(N)=O)C(=O)N[C@@H](Cc1ccccc1)C(=O)O)C(C)C)[C@@H](C)CC (H-LRRFSTMPFMA[Abu]NINNV[Abu]NF-OH) | 65.1% | 99.3% | 99.6% | –
20 | CC[C@H](NC(=O)[C@@H](N)Cc1ccccc1)C(=O)N[C@@H](CC(N)=O)C(=O)N[C@H](C(=O)N[C@@H](CC(N)=O)C(=O)O)[C@@H](C)CC (H-F[Abu]NIN-OH) | 8.17% | 3.45% | -23.7% | –
